In ChEMBL document CHEMBL1128279, “Potent inhibitors of human inosine monophosphate dehydrogenase type II. Fluorine-substituted analogues of thiazole-4-carboxamide adenine dinucleotide” (J Med Chem, 1995):

Key:
[1] = molecular target: Inosine-5'-monophosphate dehydrogenase 2 (Homo sapiens) (UniProt P12268); assay: Inhibitory binding constant was determined against human Inosine-5'-monophosphate dehydrogenase 2 (IMPDH type II) from intercept of Michaelis-Menten plot
Method in brief: (§1)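 Human IMPDH type II, stored at -70 °C in 20 mM Tris-HCl pH 8, 20 mM KCl, 1 mM EDTA, 1 mM DTT, thawed and filtered before use. Assay at 37 °C, started by adding enzyme, with saturating IMP. NADH formation read at 340 nm for 2–10 min. NAD at 20, 40, 80 and 160 µM, with two or three inhibitor levels. Kii (intercept) and Kis (slope) obtained by direct least-squares fit to the noncompetitive equation.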

[2] = molecular target: Inosine-5'-monophosphate dehydrogenase 2 (Homo sapiens) (UniProt P12268); assay: Inhibitory binding constant was determined against human Inosine-5'-monophosphate dehydrogenase 2 (IMPDH type II) from slope of Michaelis-Menten plot; method in brief: as §1

Inosine-5'-monophosphate dehydrogenase 2 (Homo sapiens), sequence (P12268 2-514 limits assumed): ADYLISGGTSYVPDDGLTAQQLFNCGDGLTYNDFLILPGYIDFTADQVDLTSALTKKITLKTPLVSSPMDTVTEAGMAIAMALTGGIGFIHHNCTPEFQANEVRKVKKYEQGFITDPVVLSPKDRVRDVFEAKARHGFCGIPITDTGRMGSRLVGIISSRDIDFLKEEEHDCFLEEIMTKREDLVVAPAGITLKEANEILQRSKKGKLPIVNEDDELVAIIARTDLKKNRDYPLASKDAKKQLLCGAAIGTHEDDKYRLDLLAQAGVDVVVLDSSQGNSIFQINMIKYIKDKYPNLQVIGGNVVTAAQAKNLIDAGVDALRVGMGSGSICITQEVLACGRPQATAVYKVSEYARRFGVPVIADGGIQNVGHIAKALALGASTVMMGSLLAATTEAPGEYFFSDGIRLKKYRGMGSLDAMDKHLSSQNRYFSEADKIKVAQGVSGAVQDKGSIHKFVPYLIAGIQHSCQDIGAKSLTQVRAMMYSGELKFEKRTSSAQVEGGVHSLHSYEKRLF

Structure (SMILES) | Kii [1] | Kis [2]
NC(=O)c1csc([C@H]2O[C@@H](COP(=O)(O)OP(=O)(O)OC[C@H]3O[C@@H](n4cnc5c(N)ncnc54)[C@H](O)[C@@H]3O)[C@H](O)[C@@H]2O)n1 | 0.19 µM | 0.3 µM
NC(=O)c1csc([C@@H]2O[C@H](COP(=O)(O)C(F)(F)P(=O)(O)OC[C@@H]3O[C@H](n4cnc5c(N)ncnc54)[C@@H](O)[C@H]3O)[C@@H](O)[C@H]2O)n1 | 0.17 µM | 0.3 µM
NC(=O)c1csc([C@@H]2O[C@H](COP(=O)(O)CP(=O)(O)OC[C@@H]3O[C@H](n4cnc5c(N)ncnc54)[C@@H](O)[C@H]3O)[C@@H](O)[C@H]2O)n1 | 0.11 µM | 

Further lines, results first:

Kii [1] | Kis [2] | Structure (SMILES)
0.5 µM | 6 µM | NC(=O)c1csc([C@@H]2O[C@H](COP(=O)(O)OP(=O)(O)OC[C@@H]3O[C@H](n4cnc5c(N)ncnc54)[C@@H](F)[C@H]3O)[C@@H](O)[C@H]2O)n1
2.9 µM | 13 µM | NC(=O)c1csc([C@@H]2O[C@H](COP(=O)(O)OP(=O)(O)OC[C@@H]3O[C@H](n4cnc5c(N)ncnc54)[C@H](F)[C@H]3O)[C@@H](O)[C@H]2O)n1
0.7 µM | 1.5 µM | NC(=O)c1csc([C@@H]2O[C@H](COP(=O)(O)OP(=O)(O)OC[C@@H]3O[C@H](n4cnc5c(N)ncnc54)[C@@H](O)[C@H]3F)[C@@H](O)[C@H]2O)n1
